{"source": "paper PMC5002266", "about": "(Nuclear medicine and biology, 2016)", "key": {"[1]": {"test_system": "BALB/c nude mice bearing U87MG human glioma xenografts", "assay": "Biodistribution of 99mTc radiotracer in tumor-bearing mice", "type": "in vivo", "settings": "BALB/c nude mice with U87MG xenografts, mean ± SD, n = 5", "summary_of_the_method": "(§1)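 Female BALB/c nude mice (4–5 weeks, 16–20 g) carried U87MG cells (5 × 10^6, s.c. shoulder flank) and were used at a tumor volume of ~400 mm3 (~10 days). Each received ~0.1 MBq of 99mTc tracer (~2 ng HYNIC conjugate) in saline by tail vein. Five animals were killed per time point (5, 30, 60, 120 min p.i.). Organs were weighed and γ-counted as %ID/g, and tumor-to-background ratios were reported as mean ± SD.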"}, "[2]": {"assay": "Metabolism", "type": "in vivo", "settings": "athymic nude mice (n = 3); ~10 MBq tail vein; feces at 2 h p.i.; radio-HPLC", "summary_of_the_method": "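Athymic nude mice (n = 3) received ~10 MBq tracer i.v. Feces collected at 120 min p.i. were counted, suspended in 20% aqueous acetonitrile, vortexed ~5 min and centrifuged at 8,000 rpm. The supernatant was counted, filtered at 0.20 µm and run on radio-HPLC (C8, 1 mL/min; 25 mM NH4OAc pH 6.8/acetonitrile, isocratic 5 min then gradient to 60% acetonitrile at 20 min).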"}, "[3]": {"test_system": "integrin αvβ3", "assay": "Monitoring αvβ3 expression by SPECT/CT in three tumor models", "type": "in vivo, athymic nu/nu mice", "settings": "SPECT/CT of tumor-bearing athymic nude mice, ~50 MBq", "summary_of_the_method": "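Female athymic nu/nu mice (4–5 weeks) received 5 × 10^6 cells in 0.1 mL saline: U87MG and PC-3 into shoulder flanks, MDA-MB-435 into breast fat pads. At tumor sizes of 0.1–0.5 g, they were given tracer i.v. and imaged on a multi-pinhole (1.0 mm) SPECT/CT at 60 min p.i. under ~3.0% isoflurane. Tumor ROIs came from CT, and activity was converted via a γ-counter-calibrated standard curve to %ID/g, assuming ~1 g/cm3.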"}, "[4]": {"assay": "Biodistribution of 99mTc radiotracer in tumor-bearing mice", "type": "in vivo, BALB/c nude mice", "settings": "female, BALB/c nude, mouse, iv, 0.1 MBq, total radioactivity", "summary_of_the_method": "as §1"}, "[5]": {"settings": "feces at 2 h p.i.; ref [14]; cited from earlier work"}}}
{"molecule": "[^99mTc(HYNIC-4P-RGD3)(tricine)(TPPTS)] (head to tail) [^99mTc-4P-RGD3]", "values": [{"measurement": "Tumor/Blood ratio", "setting": "[1]; 5 min p.i.", "value": "1.23 ± 0.34"}, {"measurement": "Tumor/Liver ratio", "setting": "[1]; 5 min p.i.", "value": "0.55 ± 0.16"}, {"measurement": "Tumor/Lung ratio", "setting": "[1]; 5 min p.i.", "value": "0.69 ± 0.15"}, {"measurement": "Tumor/Muscle ratio", "setting": "[1]; 5 min p.i.", "value": "1.80 ± 0.48"}, {"measurement": "Tumor/Blood ratio", "setting": "[1]; 30 min p.i.", "value": "3.69 ± 0.48"}, {"measurement": "Tumor/Liver ratio", "setting": "[1]; 30 min p.i.", "value": "0.79 ± 0.11"}, {"measurement": "Tumor/Lung ratio", "setting": "[1]; 30 min p.i.", "value": "1.07 ± 0.13"}, {"measurement": "Tumor/Muscle ratio", "setting": "[1]; 30 min p.i.", "value": "2.29 ± 0.34"}, {"measurement": "Tumor/Blood ratio", "setting": "[1]; 60 min p.i.", "value": "6.21 ± 2.34"}, {"measurement": "Tumor/Liver ratio", "setting": "[1]; 60 min p.i.", "value": "0.87 ± 0.25"}, {"measurement": "Tumor/Lung ratio", "setting": "[1]; 60 min p.i.", "value": "1.08 ± 0.25"}, {"measurement": "Tumor/Muscle ratio", "setting": "[1]; 60 min p.i.", "value": "1.78 ± 0.69"}, {"measurement": "Tumor/Blood ratio", "setting": "[1]; 120 min p.i.", "value": "8.21 ± 1.71"}, {"measurement": "Tumor/Liver ratio", "setting": "[1]; 120 min p.i.", "value": "0.70 ± 0.19"}, {"measurement": "Tumor/Lung ratio", "setting": "[1]; 120 min p.i.", "value": "1.45 ± 0.22"}, {"measurement": "Tumor/Muscle ratio", "setting": "[1]; 120 min p.i.", "value": "2.79 ± 0.55"}, {"measurement": "Radiotracer remaining intact in the feces sample", "setting": "[2]", "value": "More than 95%"}, {"measurement": "Ranking order of tumor uptake values among tumor models", "setting": "[3]", "value": "U87MG > MDA-MB-435 >> PC-3"}]}
{"molecule": "N=C(N)NCCC[C@@H]1NC(=O)[C@H](CCCCNC(=O)CCOCCOCCOCCOCCNC(=O)CC[C@H](NC(=O)CCOCCOCCOCCOCCNC(=O)c2ccc(NN)nc2)C(=O)NCCOCCOCCOCCOCCC(=O)NCCCC[C@@H]2NC(=O)[C@@H](Cc3ccccc3)NC(=O)[C@H](CC(=O)O)NC(=O)CNC(=O)[C@H](CCCNC(=N)N)NC2=O)NC(=O)[C@@H](Cc2ccccc2)NC(=O)[C@H](CC(=O)O)NC(=O)CNC1=O", "note": "[^99mTc-3P-RGD2, [^99mTc(HYNIC-3P-RGD2)(tricine)(TPPTS)], metal not drawn]", "values": [{"measurement": "tissue uptake at 2 h", "setting": "[4]; blood", "value": "0.32 ± 0.06", "unit": "%ID/g"}, {"measurement": "tissue uptake at 0.5 h", "setting": "[4]; brain", "value": "0.41 ± 0.17", "unit": "%ID/g"}, {"measurement": "tissue uptake at 1 h", "setting": "[4]; brain", "value": "0.41 ± 0.05", "unit": "%ID/g"}, {"measurement": "tissue uptake at 2 h", "setting": "[4]; brain", "value": "0.23 ± 0.09", "unit": "%ID/g"}, {"measurement": "tissue uptake at 1 h", "setting": "[4]; eyes", "value": "2.57 ± 0.59", "unit": "%ID/g"}, {"measurement": "tissue uptake at 2 h", "setting": "[4]; eyes", "value": "2.12 ± 0.86", "unit": "%ID/g"}, {"measurement": "tissue uptake at 0.5 h", "setting": "[4]; heart", "value": "3.48 ± 0.45", "unit": "%ID/g"}, {"measurement": "tissue uptake at 1 h", "setting": "[4]; heart", "value": "3.13 ± 0.44", "unit": "%ID/g"}, {"measurement": "tissue uptake at 2 h", "setting": "[4]; heart", "value": "2.07 ± 0.75", "unit": "%ID/g"}, {"measurement": "tissue uptake at 0.5 h", "setting": "[4]; intestine", "value": "4.24 ± 1.54", "unit": "%ID/g"}, {"measurement": "tissue uptake at 1 h", "setting": "[4]; intestine", "value": "5.45 ± 1.47", "unit": "%ID/g"}, {"measurement": "tissue uptake at 2 h", "setting": "[4]; intestine", "value": "3.37 ± 1.32", "unit": "%ID/g"}, {"measurement": "tissue uptake at 0.5 h", "setting": "[4]; kidneys", "value": "32.9 ± 2.94", "unit": "%ID/g"}, {"measurement": "tissue uptake at 1 h", "setting": "[4]; kidneys", "value": "24.6 ± 3.59", "unit": "%ID/g"}, {"measurement": "tissue uptake at 2 h", "setting": "[4]; kidneys", "value": "19.1 ± 2.6", "unit": "%ID/g"}, {"measurement": "tissue uptake at 0.5 h", "setting": "[4]; liver", "value": "5.82 ± 0.79", "unit": "%ID/g"}, {"measurement": "tissue uptake at 1 h", "setting": "[4]; liver", "value": "4.83 ± 0.6", "unit": "%ID/g"}, {"measurement": "tissue uptake at 2 h", "setting": "[4]; liver", "value": "4.52 ± 0.76", "unit": "%ID/g"}, {"measurement": "tissue uptake at 0.5 h", "setting": "[4]; lungs", "value": "4.24 ± 0.87", "unit": "%ID/g"}, {"measurement": "tissue uptake at 1 h", "setting": "[4]; lungs", "value": "3.5 ± 1.01", "unit": "%ID/g"}, {"measurement": "tissue uptake at 2 h", "setting": "[4]; lungs", "value": "2.39 ± 0.71", "unit": "%ID/g"}, {"measurement": "tissue uptake at 0.5 h", "setting": "[4]; muscle", "value": "2.25 ± 0.48", "unit": "%ID/g"}, {"measurement": "tissue uptake at 1 h", "setting": "[4]; muscle", "value": "1.5 ± 0.49", "unit": "%ID/g"}, {"measurement": "tissue uptake at 2 h", "setting": "[4]; muscle", "value": "1.23 ± 0.21", "unit": "%ID/g"}, {"measurement": "tissue uptake at 0.5 h", "setting": "[4]; spleen", "value": "5.03 ± 0.45", "unit": "%ID/g"}, {"measurement": "tissue uptake at 1 h", "setting": "[4]; spleen", "value": "4.02 ± 0.7", "unit": "%ID/g"}, {"measurement": "tissue uptake at 2 h", "setting": "[4]; spleen", "value": "3.8 ± 0.5", "unit": "%ID/g"}, {"measurement": "tissue to tissue ratio at 0.5 h", "setting": "[4]; tumor / blood", "value": "4.33 ± 0.12"}, {"measurement": "tissue to tissue ratio at 1 h", "setting": "[4]; tumor / blood", "value": "5.86 ± 2.21"}, {"measurement": "tissue to tissue ratio at 2 h", "setting": "[4]; tumor / blood", "value": "12 ± 3.62"}, {"measurement": "tissue to tissue ratio at 0.5 h", "setting": "[4]; tumor / liver", "value": "1.16 ± 0.54"}, {"measurement": "tissue to tissue ratio at 1 h", "setting": "[4]; tumor / liver", "value": "1.1 ± 0.54"}, {"measurement": "tissue to tissue ratio at 2 h", "setting": "[4]; tumor / liver", "value": "0.84 ± 0.1"}, {"measurement": "tissue to tissue ratio at 0.5 h", "setting": "[4]; tumor / lung", "value": "1.52 ± 0.74"}, {"measurement": "tissue to tissue ratio at 1 h", "setting": "[4]; tumor / lung", "value": "1.33 ± 0.52"}, {"measurement": "tissue to tissue ratio at 2 h", "setting": "[4]; tumor / lung", "value": "1.74 ± 0.63"}, {"measurement": "tissue to tissue ratio at 0.5 h", "setting": "[4]; tumor / muscle", "value": "1.85 ± 1.38"}, {"measurement": "tissue to tissue ratio at 1 h", "setting": "[4]; tumor / muscle", "value": "2.25 ± 1.56"}, {"measurement": "tissue to tissue ratio at 2 h", "setting": "[4]; tumor / muscle", "value": "3.09 ± 0.4"}, {"measurement": "tissue uptake at 0.5 h", "setting": "[4]; tumor", "value": "6.77 ± 1.3", "unit": "%ID/g"}, {"measurement": "tissue uptake at 1 h", "setting": "[4]; tumor", "value": "4.62 ± 0.57", "unit": "%ID/g"}, {"measurement": "tissue uptake at 2 h", "setting": "[4]; tumor", "value": "3.93 ± 0.63", "unit": "%ID/g"}, {"measurement": "tissue uptake at 0.5 h", "setting": "[4]; whole blood", "value": "1.54 ± 0.14", "unit": "%ID/g"}, {"measurement": "tissue uptake at 1 h", "setting": "[4]; whole blood", "value": "0.87 ± 0.1", "unit": "%ID/g"}, {"measurement": "Radiotracer remaining intact in the feces samples", "setting": "[5]", "value": 70, "unit": "%"}]}
